Consider one molecule from ChEMBL document CHEMBL4354879, “Bioisosteric Discovery of NPA101.3, a Second-Generation RET/VEGFR2 Inhibitor Optimized for Single-Agent Polypharmacology” (J Med Chem, 2020).

The source made the active and inactive calls. No cut-off for these calls is given here.

For series [1], the system named is GTPase HRas (Homo sapiens), P01112 [G12V]. In words: Inhibition of HRAS G12V mutant (unknown origin) expressed in mouse NIH/3T3 cells assessed as reduction in cell proliferation up to 100 nM supplemented with fresh medium containing compound for every 2 to 3 days measured at 2 days interval during compound dosing. Format: cell-based. In a few lines:
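NIH3T3 transformants seeded 10000/well in 2% calf serum; next day drug or vehicle added, medium changed every 2–3 days; cells counted every 2 days; IC50 from curve fit of last-day counts.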

Series [2] has as its target High affinity nerve growth factor receptor (Homo sapiens, UniProt P04629). In words: Inhibition of recombinant human His-tagged TRKA cytoplasmic domain (441 to 796 residues) expressed in baculovirus expression system using peptide substrate preincubated for 60 mins followed by substrate addition by microfluidic assay.
The nature of series [3]: Toxicity in BALB/c nu/nu mouse assessed as change in alanine transaminase level at 10 mg/kg, po administered daily for 7 days. The following applies: in vivo, 168 h. Format: organism-based. In a few lines:
(§1)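 Mice dosed orally with 10 mg/kg/day for 7 days; standard blood markers of organ damage measured.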

Series [4] in a line: Toxicity in BALB/c nu/nu mouse assessed as change in albumin level at 10 mg/kg, po administered daily for 7 days. Format: organism-based. The following applies: in vivo, 168 h. The method, boiled down:
as §1

Series [5] is described as follows: Cytotoxicity against RET deficient human Nthy-ori 3-1 cells supplemented with fresh medium containing compound for every 2 to 3 days measured during compound dosing. The series is classed as cell-based. The method, boiled down:
(§2)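 Human RET-negative lines were seeded in six-well plates at 10000 cells/well, in 5% FCS (Nthy-ori-3-1) or 10% FCS (BCPAP, 8505-C, CALU-1, A549, PC-9). Drug or vehicle was added the day after plating, with medium changed every 2–3 days. Cells were counted every 2–3 days. IC50 was fitted from the last day of the growth curves.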

The test system of series [6] is Proto-oncogene tyrosine-protein kinase receptor Ret (Homo sapiens), P07949 [C634R]. As to the kind of experiment: Inhibition of RET isoform 9 C634R mutant (unknown origin) expressed in rat Rat1 assessed as reduction in RET phosphorylation at Y1062 residue at 3 nM measured after 2 hrs by Western blot analysis. The series is classed as cell-based. In a few lines:
(§3)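 RAT1 fibroblasts expressing RET-9 C634R, serum-starved, treated 2 h with 0.1–10.0 nM; 50 μg lysate blotted for RET pY905 and pY1062, normalized to total RET; ECL detection.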
(In general: Immunoblotting shows a protein as a band on a membrane.)

Series [7] shares this test system. As to the kind of experiment: Inhibition of RET isoform 9 C634R mutant (unknown origin) expressed in rat Rat1 assessed as reduction in RET phosphorylation at Y1062 residue at 0.3 nM measured after 2 hrs by Western blot analysis. Format: cell-based. The method, boiled down:
as §3

Series [8] addresses T1, SHC-transforming protein 1 (Homo sapiens) (UniProt P29353).
T1 sequence (whole entry): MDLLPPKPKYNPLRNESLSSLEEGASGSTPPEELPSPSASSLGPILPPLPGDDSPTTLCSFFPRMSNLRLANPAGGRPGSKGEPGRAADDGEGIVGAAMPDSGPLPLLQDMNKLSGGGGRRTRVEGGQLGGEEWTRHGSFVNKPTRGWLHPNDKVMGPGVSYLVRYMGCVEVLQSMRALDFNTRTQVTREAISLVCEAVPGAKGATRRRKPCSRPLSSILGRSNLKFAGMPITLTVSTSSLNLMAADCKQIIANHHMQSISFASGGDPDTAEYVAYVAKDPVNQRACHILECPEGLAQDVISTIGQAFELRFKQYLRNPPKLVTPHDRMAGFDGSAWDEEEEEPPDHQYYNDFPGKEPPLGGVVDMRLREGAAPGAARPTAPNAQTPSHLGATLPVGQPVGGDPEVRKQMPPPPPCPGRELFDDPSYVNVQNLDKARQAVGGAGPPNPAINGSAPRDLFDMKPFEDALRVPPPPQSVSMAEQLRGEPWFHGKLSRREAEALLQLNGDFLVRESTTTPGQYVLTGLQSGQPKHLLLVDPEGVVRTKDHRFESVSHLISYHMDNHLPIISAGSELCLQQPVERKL
In words: Effect on SHC phosphorylation in RET deficient human Calu1 cells at 1 to 100 nM measured after 2 hrs by western blot analysis.

For series [9], the target named is T2, Coiled-coil domain-containing protein 6/Tyrosine-protein kinase receptor RET (Homo sapiens) (UniProt P07949+Q16204). As to the kind of experiment: Inhibition of CCDC6/RET in human TPC1 cells assessed as reduction in RET phosphorylation at Y1062 residue at 0.3 to 30 nM measured after 2 hrs by Western blot analysis. Format: cell-based.
T2 sequence (P07949 29-1114 limits assumed): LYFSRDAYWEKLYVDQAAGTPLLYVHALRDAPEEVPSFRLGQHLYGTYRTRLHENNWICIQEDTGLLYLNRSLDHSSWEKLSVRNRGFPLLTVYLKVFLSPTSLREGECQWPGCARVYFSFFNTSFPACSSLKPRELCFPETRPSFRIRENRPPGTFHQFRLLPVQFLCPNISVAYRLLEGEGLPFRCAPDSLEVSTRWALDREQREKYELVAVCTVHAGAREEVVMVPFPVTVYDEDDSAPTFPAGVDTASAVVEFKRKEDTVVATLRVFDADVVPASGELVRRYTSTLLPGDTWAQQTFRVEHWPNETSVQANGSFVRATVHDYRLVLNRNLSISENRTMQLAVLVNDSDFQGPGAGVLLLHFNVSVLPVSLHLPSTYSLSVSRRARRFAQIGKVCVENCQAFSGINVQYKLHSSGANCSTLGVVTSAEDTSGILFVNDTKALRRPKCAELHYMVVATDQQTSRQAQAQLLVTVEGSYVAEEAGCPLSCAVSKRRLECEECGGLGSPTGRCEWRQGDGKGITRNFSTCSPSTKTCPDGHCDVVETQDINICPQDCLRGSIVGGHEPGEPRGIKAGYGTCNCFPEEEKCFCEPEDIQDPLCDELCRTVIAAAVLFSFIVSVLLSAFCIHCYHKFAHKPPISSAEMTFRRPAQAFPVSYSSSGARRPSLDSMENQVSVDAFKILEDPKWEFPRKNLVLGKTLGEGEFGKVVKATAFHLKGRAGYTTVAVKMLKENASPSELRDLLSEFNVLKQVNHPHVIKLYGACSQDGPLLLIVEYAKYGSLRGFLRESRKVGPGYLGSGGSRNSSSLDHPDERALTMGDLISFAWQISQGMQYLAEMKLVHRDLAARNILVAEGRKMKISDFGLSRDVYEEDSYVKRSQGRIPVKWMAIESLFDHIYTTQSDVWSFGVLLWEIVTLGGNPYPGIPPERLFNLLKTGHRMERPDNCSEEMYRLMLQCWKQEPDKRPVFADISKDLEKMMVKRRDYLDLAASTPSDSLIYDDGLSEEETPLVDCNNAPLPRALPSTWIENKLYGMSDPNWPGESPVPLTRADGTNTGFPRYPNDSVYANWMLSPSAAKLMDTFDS
T2 sequence (Q16204 2-474 partner limits assumed): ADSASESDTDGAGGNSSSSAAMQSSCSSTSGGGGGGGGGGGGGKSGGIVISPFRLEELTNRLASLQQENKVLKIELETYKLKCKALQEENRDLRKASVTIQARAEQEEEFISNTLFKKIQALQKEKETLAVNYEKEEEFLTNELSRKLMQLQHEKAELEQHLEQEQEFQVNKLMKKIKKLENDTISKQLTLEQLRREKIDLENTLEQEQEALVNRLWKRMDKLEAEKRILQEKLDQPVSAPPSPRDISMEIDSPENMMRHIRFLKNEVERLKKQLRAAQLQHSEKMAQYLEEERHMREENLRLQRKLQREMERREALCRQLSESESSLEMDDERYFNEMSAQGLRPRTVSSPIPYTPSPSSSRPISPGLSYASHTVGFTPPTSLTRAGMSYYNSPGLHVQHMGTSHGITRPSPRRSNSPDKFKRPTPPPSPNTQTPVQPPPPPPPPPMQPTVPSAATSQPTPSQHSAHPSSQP
A further series has as its system Mus musculus. As to the kind of experiment: In vivo inhibition of HRAS G12V mutant transfected in mouse NIH/3T3 cells implanted BALB/c nu/nu mouse assessed as reduction in MAPK phosphorylation in tumor at 1 mg/kg, po administered once daily via gavage for 3 days measured 3 hrs post-last dose by Western blot analysis. The series is classed as functional, organism-based.

The species entered for series [10] is Homo sapiens. In words: Effect on MAPK phosphorylation in RET deficient human Nthy-ori 3-1 cells at 1 to 100 nM measured after 2 hrs by western blot analysis.
The subject of series [11] is Proto-oncogene tyrosine-protein kinase receptor Ret (Homo sapiens), P07949 [C634R]. As to the kind of experiment: Inhibition of RET […] C634R mutant (unknown origin) expressed in mouse BAF3 cells assessed as reduction in RET phosphorylation at Y905 residue at 0.3 to 30 nM measured after 2 hrs by Western blot analysis. Format: cell-based. In a few lines:
(§4)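 Ba/F3 cells stably expressing long-isoform RET-51 mutants (electroporation), cultured in RPMI/10% FCS without IL-3; RET phosphorylation read by Western blot with anti-phospho-Y905 and anti-phospho-Y1062 antibodies, ECL detection.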

The subject of series [12] is Proto-oncogene tyrosine-protein kinase receptor Ret (Homo sapiens), P07949 [V804L]. As to the kind of experiment: Inhibition of RET isoform 9 V804L mutant (unknown origin) expressed in rat Rat1 assessed as reduction in RET phosphorylation at Y1062 residue at 1 to 100 nM measured after 2 hrs by Western blot analysis. Format: cell-based. In a few lines:
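Serum-starved RAT1 (RET point mutants) or NIH3T3 (RET rearrangements) cells expressing short RET-9 isoform, treated 2 h; 50 μg total lysate immunoblotted with anti-phospho-Y1062 and anti-phospho-Y905 RET antibodies, normalized to total RET; ECL detection. Compound from 50 mM DMSO stock diluted in growth medium.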

Series [13] has as its system Proto-oncogene tyrosine-protein kinase receptor Ret (Homo sapiens), P07949 [M918T]. In words: Inhibition of RET […] M918T mutant (unknown origin) expressed in mouse BAF3 cells assessed as reduction in RET phosphorylation at Y1062 residue at 0.3 to 30 nM measured after 2 hrs by Western blot analysis. The series is classed as cell-based. The method, boiled down:
as §4

The species entered for series [14] is Homo sapiens. As to the kind of experiment: Effect on MAPK phosphorylation in RET deficient human Calu1 cells at 1 to 100 nM measured after 2 hrs by western blot analysis.
Series [15] concerns the target T2, Coiled-coil domain-containing protein 6/Tyrosine-protein kinase receptor RET (Homo sapiens). As to the kind of experiment: Inhibition of CCDC6/RET in human LC2/ad cells assessed as reduction in RET phosphorylation at Y1062 residue at 0.3 to 30 nM measured after 2 hrs by Western blot analysis. Format: cell-based.
The subject of a further series is BCPAP. As to the kind of experiment: Cytotoxicity against RET deficient human BCPAP cells supplemented with fresh medium containing compound for every 2 to 3 days measured during compound dosing. Format: functional, cell-based. The method, boiled down:
as §2

In series [16] the target is Tyrosine-protein kinase HCK (Homo sapiens) (UniProt P08631). In words: Binding affinity to wild-type human full length HCK (M22 to P526 residues) expressed in bacterial expression system at 100 nM by Kinomescan method relative to control.
Sequence of Tyrosine-protein kinase HCK (Homo sapiens) (P08631 2-526 limits assumed): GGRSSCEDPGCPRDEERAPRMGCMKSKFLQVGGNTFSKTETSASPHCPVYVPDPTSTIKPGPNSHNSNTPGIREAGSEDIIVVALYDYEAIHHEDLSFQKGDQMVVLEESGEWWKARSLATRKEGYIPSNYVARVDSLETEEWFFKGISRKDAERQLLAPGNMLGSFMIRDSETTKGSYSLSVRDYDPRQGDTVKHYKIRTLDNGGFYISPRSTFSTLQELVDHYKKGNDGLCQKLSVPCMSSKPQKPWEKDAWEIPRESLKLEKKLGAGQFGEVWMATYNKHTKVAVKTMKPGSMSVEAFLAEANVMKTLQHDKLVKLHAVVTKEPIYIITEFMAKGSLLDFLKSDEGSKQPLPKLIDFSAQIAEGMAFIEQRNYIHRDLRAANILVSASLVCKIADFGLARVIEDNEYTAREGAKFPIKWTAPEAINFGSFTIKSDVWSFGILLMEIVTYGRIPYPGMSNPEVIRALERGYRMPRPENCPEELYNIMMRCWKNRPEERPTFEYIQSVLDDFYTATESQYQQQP

Sequence of Proto-oncogene tyrosine-protein kinase receptor Ret (Homo sapiens), P07949 [C634R] (P07949 whole entry C634R, canonical isoform): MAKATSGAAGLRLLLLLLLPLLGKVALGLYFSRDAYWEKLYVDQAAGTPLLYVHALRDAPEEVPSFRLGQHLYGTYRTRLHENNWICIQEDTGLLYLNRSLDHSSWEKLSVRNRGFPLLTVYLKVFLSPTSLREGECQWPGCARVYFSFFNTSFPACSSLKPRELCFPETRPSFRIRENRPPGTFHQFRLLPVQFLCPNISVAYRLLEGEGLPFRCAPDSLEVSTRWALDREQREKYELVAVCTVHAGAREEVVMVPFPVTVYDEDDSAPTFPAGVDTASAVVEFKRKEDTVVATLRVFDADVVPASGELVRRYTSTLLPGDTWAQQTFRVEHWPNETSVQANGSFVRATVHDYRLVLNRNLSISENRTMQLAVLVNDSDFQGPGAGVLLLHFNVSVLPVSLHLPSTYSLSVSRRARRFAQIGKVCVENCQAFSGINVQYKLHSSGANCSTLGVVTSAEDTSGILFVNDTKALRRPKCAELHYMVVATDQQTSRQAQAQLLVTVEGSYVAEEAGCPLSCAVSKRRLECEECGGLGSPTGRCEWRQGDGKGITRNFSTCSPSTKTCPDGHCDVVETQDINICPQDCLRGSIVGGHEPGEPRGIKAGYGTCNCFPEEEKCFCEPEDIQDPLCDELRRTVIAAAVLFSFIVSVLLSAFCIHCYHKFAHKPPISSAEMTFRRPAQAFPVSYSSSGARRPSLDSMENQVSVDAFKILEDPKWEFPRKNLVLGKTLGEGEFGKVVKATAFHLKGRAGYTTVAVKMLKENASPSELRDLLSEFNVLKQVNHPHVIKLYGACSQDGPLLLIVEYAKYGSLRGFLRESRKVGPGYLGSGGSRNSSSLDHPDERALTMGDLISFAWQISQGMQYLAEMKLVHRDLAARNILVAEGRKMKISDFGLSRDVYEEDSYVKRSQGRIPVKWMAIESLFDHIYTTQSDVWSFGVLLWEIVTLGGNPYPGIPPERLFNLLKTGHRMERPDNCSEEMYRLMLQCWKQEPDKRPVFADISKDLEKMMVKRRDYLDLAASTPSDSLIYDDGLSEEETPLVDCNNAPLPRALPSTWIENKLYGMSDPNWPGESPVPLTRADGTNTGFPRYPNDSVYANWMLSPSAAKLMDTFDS
Sequence of High affinity nerve growth factor receptor (P04629 whole entry, the tested form may be a part): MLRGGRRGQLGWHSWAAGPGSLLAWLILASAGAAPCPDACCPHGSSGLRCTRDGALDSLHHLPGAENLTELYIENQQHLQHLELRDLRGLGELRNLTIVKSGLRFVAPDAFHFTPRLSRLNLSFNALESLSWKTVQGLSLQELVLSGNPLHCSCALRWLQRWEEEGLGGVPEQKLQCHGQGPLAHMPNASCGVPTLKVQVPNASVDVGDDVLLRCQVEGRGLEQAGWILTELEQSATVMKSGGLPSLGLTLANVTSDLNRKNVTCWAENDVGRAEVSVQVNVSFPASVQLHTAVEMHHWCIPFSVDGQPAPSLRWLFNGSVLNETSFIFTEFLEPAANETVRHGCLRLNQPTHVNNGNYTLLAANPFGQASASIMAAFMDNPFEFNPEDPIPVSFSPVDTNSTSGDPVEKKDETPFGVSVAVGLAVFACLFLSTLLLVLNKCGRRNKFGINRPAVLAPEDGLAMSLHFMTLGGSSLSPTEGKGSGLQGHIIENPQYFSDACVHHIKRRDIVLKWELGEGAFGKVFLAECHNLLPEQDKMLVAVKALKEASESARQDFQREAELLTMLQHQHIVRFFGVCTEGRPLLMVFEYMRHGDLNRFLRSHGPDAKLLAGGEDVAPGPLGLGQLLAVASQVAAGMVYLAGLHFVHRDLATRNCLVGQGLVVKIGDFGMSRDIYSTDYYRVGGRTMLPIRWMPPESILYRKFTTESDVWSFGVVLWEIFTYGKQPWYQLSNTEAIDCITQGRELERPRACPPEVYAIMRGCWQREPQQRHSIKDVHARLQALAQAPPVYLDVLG
Sequence of GTPase HRas (Homo sapiens), P01112 [G12V] (P01112 whole entry G12V): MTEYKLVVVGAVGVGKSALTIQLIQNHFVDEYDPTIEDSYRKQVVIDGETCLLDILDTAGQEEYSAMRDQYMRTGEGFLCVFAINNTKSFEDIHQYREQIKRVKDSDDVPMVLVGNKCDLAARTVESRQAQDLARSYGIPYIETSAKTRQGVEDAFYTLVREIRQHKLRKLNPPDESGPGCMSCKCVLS
Sequence of Proto-oncogene tyrosine-protein kinase receptor Ret (Homo sapiens), P07949 [M918T] (P07949 whole entry M918T): as the sequence (P07949 whole entry C634R, canonical isoform) above, with R634C, M918T counted along it
Sequence of Proto-oncogene tyrosine-protein kinase receptor Ret (Homo sapiens), P07949 [V804L] (P07949 whole entry V804L, canonical isoform): as the sequence (P07949 whole entry C634R, canonical isoform) above, with R634C, V804L counted along it

On to `CC(C)(C)c1cc(NC(=O)Cc2ccc(-n3cnc4cc(-c5ccc(S(C)(=O)=O)cc5)ccc43)cc2)no1`, for which the inhibition entry (in series [1]; in the series on Mus musculus) was “inactive” each time. Besides, the half-inhibitory concentration (IC50) (commonly the point on the concentration scale where inhibition reaches its midpoint) in [2] was 32 nM; in [5] it was above 100 nM; in the series on BCPAP, above 100 nM. Further, the Activity entry in [3] is “Non-Toxic”; in series [4], “Non-Toxic”; in series [16], above 90%. Besides, in [6], the inhibition (as a rule, how much of the control response was suppressed) is 100%. Also, the inhibition entry in [7], in series [9], in series [11], in [12], in series [13] and in [15] was “Active” in each case. Further, the outcome (in [8]; in the series listed under Homo sapiens [10]; in the series filed under Homo sapiens [14]) was inactive.
